Screens: PubChem BioAssay, several laboratories
Hits are enriched below; roughly 1.6% of the tested compounds scored in any of these assays.
UBC9 SUMO inh = inhibitors of in vitro SUMOylation cascade, primary screen, biochemical, HTRF, uHTS | inhibition, % at 35 µM | SUMO-conjugating enzyme UBC9 (Homo sapiens), P63279 | AID 2006, 2009 | actives 0.36% (n = 290,000) | HTRF SUMOylation assay, SAE1/SAE2 + UBC9; in the data active = inhibition above about 50%, passing the limit was not always enough
JMJD2C inh = inhibitors of GASC-1 histone demethylase, primary screen, biochemical, fluorescence, DELFIA europium; Lysine-specific demethylase 4C (Homo sapiens), Q9H3R0; GST-JMJD2C(1-420) H3K9me3 demethylation; inhibition, % at 2.35 µM; actives 0.069% (n = 330,000); AID 2099, 2009;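 active = more than half of a compound's replicate wells show inhibition beyond 50%, single wells judged on their own value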;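 also: signal counts dimethyl H3K9 product captured on neutravidin plate; 0% = median of DMSO wells and 100% = 0.3 times that DMSO median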
Target sequence (Q9H3R0 1-420 limits assumed): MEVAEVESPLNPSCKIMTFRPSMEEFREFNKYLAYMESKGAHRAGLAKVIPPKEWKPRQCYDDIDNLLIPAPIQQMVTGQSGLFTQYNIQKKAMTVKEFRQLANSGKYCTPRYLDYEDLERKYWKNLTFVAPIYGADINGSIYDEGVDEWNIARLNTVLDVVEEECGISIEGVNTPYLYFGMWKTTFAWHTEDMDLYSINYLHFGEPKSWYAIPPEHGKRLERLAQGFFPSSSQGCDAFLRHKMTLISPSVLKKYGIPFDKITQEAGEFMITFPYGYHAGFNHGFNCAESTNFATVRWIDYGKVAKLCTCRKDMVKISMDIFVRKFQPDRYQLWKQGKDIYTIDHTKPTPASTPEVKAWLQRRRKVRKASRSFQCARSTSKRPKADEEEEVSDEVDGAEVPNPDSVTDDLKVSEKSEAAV
GSTO1 counter = inhibitors of recombinant GSTO1, primary screen, counter-screen for RBBP9 inhibitor project, biochemical, fluorescence polarization | actives 1.1% (n = 300,000) | inhibition, % at 5.96 µM | activity-based probe fluorescence polarization | Glutathione S-transferase omega-1 (Homo sapiens), P78417;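 active = inhibition above the campaign mean inhibition plus 3 SD, cut at about 35% in these data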;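 also: 0% = GSTO1-1 with DMSO and 100% = wells lacking GSTO1-1 enzyme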
Apaf1 inhib = inhibitors of human Apaf-1 apoptosome, primary screen, biochemical, DEVD-Rh110 fluorescence, uHTS. actives 0.71% (n = 330,000). inhibition, % at 20 µM. reconstituted apoptosome caspase-3 activity. Apoptotic protease-activating factor 1 (Homo sapiens), O14727; active = inhibition of at least 40% at 20 µM;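 also: plate controls were DMSO wells for no effect and DEVD-CHO caspase inhibitor wells for full effect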
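Assay system – apoptosome proteins · Medium – Hepes buffer, pH 7.5 · Also added – cytochrome c with DEVD-Rh110 · Timing – 30 min compound preincubation, 50 min activation, room temperature · Detection – Rh110 fluorescence, excitation 480 nm, emission 540 nm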
TDP2 absorb = human TDP2 enzyme inhibitors, primary screen, biochemical, epi absorbance, recombinant enzyme; Tyrosyl-DNA phosphodiesterase 2 (Homo sapiens), O95551; T5PNP hydrolysis, p-nitrophenol absorbance 415 nm; inhibition, % at 12.8 µM; actives 0.34% (n = 370,000); AID 720702, 2013;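 active = inhibition above the mean of all tested compounds plus 3 SD, set per campaign, cut at about 25% in these data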;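 also: 0% = DMSO with enzyme and 100% = buffer with substrate but no TDP2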
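Test system: human TDP2 enzyme; Input: 120 nM TDP2 per well; Buffer or medium: Mg2+-containing Tris-HCl buffer, pH 7.5; Reagent: 5 mM T5PNP; Dosing: 12.8 µM single point, 1% DMSO; Incubation: reaction 2 h, 37 °C; Detection: p-Nitrophenol epi absorbance; Read-out: % inhibition relative to enzyme-containing and enzyme-free wells; Replicates: single well per compound.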
PAD4 inh = human PAD4 inhibitors, primary screen, biochemical, fluorescence polarization, 1536-well format. Protein-arginine deiminase type-4 (Homo sapiens), Q9UM07. inhibition, % at 6.36 µM. actives 0.41% (n = 330,000). recombinant PAD4, RCA probe fluorescence polarization;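 active = percent inhibition above a cutoff equal to the mean of all tested compounds plus 3 SD, cut at about 15% in these data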;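 also: 0% = PAD4 with RCA probe and DMSO and 100% = probe without PAD4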
TDP2 confirm = human TDP2 enzyme inhibitors, retest, confirmation, biochemical, epi absorbance, recombinant enzyme. actives 22% (n = 1,100). absorbance read-out. inhibition, % at 12.8 µM. shares compounds with TDP2 absorb; in the data active = inhibition above about 25%;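 also: 0% = vehicle with enzyme and 100% = no enzyme buffer only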
Starred values were filed as active, the others as inactive; nt = not tested or not shown.

SMILES	UBC9 SUMO inh	JMJD2C inh	GSTO1 counter	Apaf1 inhib	TDP2 absorb	PAD4 inh	TDP2 confirm
COc1ccc(C)cc1NC(=O)CCNC(=O)c1ccco1	9.9	-5.0	6.8	5.7	26.0*	5.7	7.7
C[C@H]1CCCC(=O)N[C@@H](c2ccccc2)[C@@H](C)CCCC(=O)N[C@H]1c1ccccc1	nt	nt	nt	nt	1.1	nt	nt
Cc1ccc(-n2nc3c(c2NC(=O)C2CC2)CS(=O)(=O)C3)cc1	12.5	3.1	2.1	12.6	26.7*	1.2	6.5
COc1cccc(OC)c1NC(=O)OC1CCC12CCC(c1ccccc1)CC2 (stereo not drawn)	nt	nt	nt	nt	-0.1	nt	nt
COc1ccccc1-n1ccnc(SCC(=O)NCc2ccccc2Cl)c1=O	nt	-3.0	2.0	2.0	28.9*	2.1	4.5
O=C1C(=O)c2cccnc2-c2ncccc21	nt	nt	nt	nt	104.0*	nt	88.7*
COC(=O)[C@]12C[C@H](CC(=O)NCc3cccs3)C(=O)N(Cc3ccc4c(c3)OCO4)C1=C[C@H](C(C)C)O[C@@H]2C1CC1	nt	nt	nt	nt	-3.7	nt	nt
